# ChEMBL document CHEMBL4477201, “Imidazopyridine and Pyrazolopiperidine Derivatives as Novel Inhibitors of Serine Palmitoyl Transferase” (J Med Chem, 2016)
# Active and inactive are the calls of the source. The rule behind the calls is not given here.
# Assays:
# [1] = Fraction unbound in rat; assay type: ADME
# [2] = AUC (0 to 24 hrs) in Sprague-Dawley rat at 1 mg/kg, iv; assay type: ADME, organism-based; design: time < 24 hr, dose 1 mg/kg, route intravenous; details: in vivo
# How it was run: (§1)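 Single dose to fasted male Sprague Dawley rats, IV at 1 mg/kg or oral at 3 mg/kg. Plasma levels followed to derive AUC0-24hr, Cmax, half-life, Vdss and oral bioavailability.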
# [3] = Drug uptake in diet-induced obese C57Bl/6 mouse serum at 3 mg/kg, po qd for 4 weeks measured 6 hrs post last dose; assay type: ADME, organism-based; details: read-out: Drug uptake
# How it was run: (§2)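 Male DIO mice dosed orally for 4 weeks. Sacrificed 6 h after the last dose. Compound measured in serum (ng/mL) and liver (ng/g), and the liver:serum ratio calculated.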
# [4] = Half life in Sprague-Dawley rat at 1 mg/kg, iv; assay type: ADME, organism-based; details: in vivo; how it was run: as §1
# [5] = AUC (0 to 24 hrs) in Sprague-Dawley rat at 3 mg/kg,po; assay type: ADME, organism-based; design: time < 24 hr, dose 3 mg/kg, route oral; details: in vivo; how it was run: as §1
# Mus musculus [6] = experiment: Reduction in total plasma ceramide level in C57BL6 mouse administered through gavage after 6 hrs by mass spectrometry relative to vehicle-treated control; assay type: functional
# How it was run: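 Normal C57bl6 mice given a single oral dose at six dose levels, n=3 per group. Plasma collected 6 h post dose. C16:0, C20:0, C22:0, C24:0 and C24:1 ceramides measured by mass spectrometry and summed; total reduction calculated versus vehicle. ED50 derived from the dose-response; mean ± SEM.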
# Mus musculus [7] = experiment: Reduction in plasma C18:0 ceramide level in diet-induced obese C57BL6 mouse at 1 to 60 mg/kg administered daily through oral gavage for 28 days measured 2 hrs post last dose relative to lean control; assay type: functional, organism-based
# How it was run: (§3)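 DIO mice dosed orally for 28 days, with myriocin as positive control and lean mice as reference. Total and C18:0 plasma ceramides measured 2 h after the final dose.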
# Rattus norvegicus [8] = experiment: Increase in HDL level in cholic acid/cholesterol-fed Sprague-Dawley rat model of dyslipidemia administered bid through oral gavage measured after 1 week by FPLC analysis relative to vehicle-treated control; assay type: functional, organism-based
# How it was run: (§4)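 Sprague Dawley rats fed a cholic acid/cholesterol diet for 14 days, then dosed orally BID for 7 days at five dose levels, n=6. Serum ceramides and VLDL and HDL cholesterol compared with vehicle (dose 0). Mean ± SEM; Dunnett's test, p<0.05.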
# [9] = Ratio of drug uptake in diet-induced obese C57Bl/6 mouse liver to serum at 3 mg/kg, po qd for 4 weeks measured 6 hrs post last dose; assay type: ADME, organism-based; how it was run: as §2
# [10] = Dissociation constant, pKa of the compound; assay type: physicochemical
# [11] = Lipophilicity, log P of compound; assay type: physicochemical; details: octanol/water
# [12] = Cmax in Sprague-Dawley rat at 1 mg/kg, iv; assay type: ADME, organism-based; design: dose 1 mg/kg, route intravenous; details: in vivo; how it was run: as §1
# [13] = target: T1, Serine palmitoyltransferase 1 (Homo sapiens, UniProt O15269); experiment: (§5) Inhibition of SPT1 in human MCF7 cells assessed as suppression of 14C-serine incorporation into ceramide incubated for 2 hrs in presence of 4-HPR; assay type: cell-based
# T1 sequence (O15269 whole entry): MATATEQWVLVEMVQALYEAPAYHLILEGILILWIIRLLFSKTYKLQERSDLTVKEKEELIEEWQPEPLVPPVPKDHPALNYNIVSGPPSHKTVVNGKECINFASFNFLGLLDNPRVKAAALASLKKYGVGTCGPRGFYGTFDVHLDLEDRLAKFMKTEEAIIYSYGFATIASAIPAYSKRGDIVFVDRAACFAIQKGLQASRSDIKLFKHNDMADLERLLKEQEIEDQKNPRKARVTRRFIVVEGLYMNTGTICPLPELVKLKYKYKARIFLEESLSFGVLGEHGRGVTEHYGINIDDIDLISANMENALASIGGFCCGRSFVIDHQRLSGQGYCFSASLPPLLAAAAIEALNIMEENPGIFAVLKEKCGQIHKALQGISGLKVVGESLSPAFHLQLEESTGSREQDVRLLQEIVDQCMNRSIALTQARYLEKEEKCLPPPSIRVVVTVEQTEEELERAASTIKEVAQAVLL
# How it was run: (§6)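 Human MCF-7 cells incubated 2 h with a range of compound concentrations or DMSO control media. Medium contained 14C-serine plus 25 uM 4-HPR to activate SPT. 14C-serine-labeled ceramide products quantified to give EC50.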
# [14] = target: T2, Serine palmitoyltransferase 1 (Homo sapiens) (UniProt O15269); experiment: as §5; assay type: cell-based; how it was run: as §6
# T2 sequence (whole entry): T1 sequence (O15269 whole entry)
# [15] = Drug uptake in diet-induced obese C57Bl/6 mouse serum at 10 mg/kg, po qd for 4 weeks measured 6 hrs post last dose; assay type: ADME, organism-based; details: read-out: Drug uptake; how it was run: as §2
# Rattus norvegicus [16] = experiment: Reduction in vLDL level in cholic acid/cholesterol-fed Sprague-Dawley rat model of dyslipidemia at 60 mg/kg administered bid through oral gavage measured after 1 week by FPLC analysis relative to vehicle-treated control; assay type: functional, organism-based; how it was run: as §4
# [17] = Drug uptake in diet-induced obese C57Bl/6 mouse serum at 1 mg/kg, po qd for 4 weeks measured 6 hrs post last dose; assay type: ADME, organism-based; details: read-out: Drug uptake; how it was run: as §2
# [18] = Volume of distribution at steady state in Sprague-Dawley rat at 3 mg/kg,po; assay type: ADME, organism-based; details: in vivo
# How it was run: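 Male Sprague Dawley rats, fasted, single oral dose of 3 mg/kg. A parallel arm received 1 mg/kg IV. Plasma was sampled for pharmacokinetics over 0-24 hr. Steady-state volume of distribution is reported […], in mL/kg.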
# [19] = Drug uptake in diet-induced obese C57Bl/6 mouse serum at 30 mg/kg, po qd for 4 weeks measured 6 hrs post last dose; assay type: ADME, organism-based; details: read-out: Drug uptake; how it was run: as §2
# [20] = Ratio of drug uptake in diet-induced obese C57Bl/6 mouse liver to serum at 10 mg/kg, po qd for 4 weeks measured 6 hrs post last dose; assay type: ADME, organism-based; how it was run: as §2
# Mus musculus [21] = experiment: Reduction in total liver ceramide level in diet-induced obese C57BL6 mouse at 1 to 60 mg/kg administered daily through oral gavage for 28 days measured 6 hrs post last dose relative to lean control; assay type: functional, organism-based
# How it was run: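 Liver total ceramide levels measured in DIO mice after 4 weeks of oral dosing.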
# [22] = Drug uptake in diet-induced obese C57Bl/6 mouse serum at 60 mg/kg, po qd for 4 weeks measured 6 hrs post last dose; assay type: ADME, organism-based; details: read-out: Drug uptake; how it was run: as §2
# [23] = Half life in Sprague-Dawley rat at 3 mg/kg,po; assay type: ADME, organism-based; details: in vivo; how it was run: as §1
# [24] = Ratio of drug uptake in diet-induced obese C57Bl/6 mouse liver to serum at 1 mg/kg, po qd for 4 weeks measured 6 hrs post last dose; assay type: ADME, organism-based; how it was run: as §2
# [25] = Ratio of drug uptake in diet-induced obese C57Bl/6 mouse liver to serum at 60 mg/kg, po qd for 4 weeks measured 6 hrs post last dose; assay type: ADME, organism-based; how it was run: as §2
# Rattus norvegicus [26] = experiment: Reduction in total plasma ceramide level in cholic acid/cholesterol-fed Sprague-Dawley rat model of dyslipidemia at 30 to 60 mg/kg administered bid through oral gavage measured after 1 week by FPLC analysis relative to vehicle-treated control; assay type: functional, organism-based; how it was run: as §4
# [27] = target: T1, Serine palmitoyltransferase 1; experiment: Inhibition of human SPT1 expressed in microsomes of HEK293 cells incubated for 1hr by LC/MS analysis
# How it was run: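 SPT source was a microsomal fraction from HEK293 cells, with serine and palmitoyl coenzyme A as substrates. Formation of 3-ketodeoxysphinganine quantified by LC/MS. Inhibition determined at 10 concentrations per compound to give IC50.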
# [28] = Ratio of drug uptake in diet-induced obese C57Bl/6 mouse liver to serum at 30 mg/kg, po qd for 4 weeks measured 6 hrs post last dose; assay type: ADME, organism-based; how it was run: as §2
# [29] = Drug uptake in diet-induced obese C57Bl/6 mouse liver at 10 mg/kg, po qd for 4 weeks measured 6 hrs post last dose; assay type: ADME, organism-based; details: read-out: Drug uptake; how it was run: as §2
# Mus musculus [30] = experiment: Reduction in serum insulin AUC in diet-induced obese C57BL6 mouse at 1 to 60 mg/kg, po qd for 4 weeks by oral glucose tolerance test relative to lean control; assay type: functional, organism-based
# How it was run: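 After 4 weeks of oral dosing, DIO mice underwent an oral glucose tolerance test. Insulin and glucose AUC compared with lean mice; trend assessed by ANOVA trend analysis.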
# [31] = Volume of distribution at steady state in Sprague-Dawley rat at 1 mg/kg, iv; assay type: ADME, organism-based; details: in vivo, read-out: Vdss; how it was run: as §1
# [32] = Drug uptake in diet-induced obese C57Bl/6 mouse liver at 60 mg/kg, po qd for 4 weeks measured 6 hrs post last dose; assay type: ADME, organism-based; details: read-out: Drug uptake; how it was run: as §2
# [33] = Drug uptake in diet-induced obese C57Bl/6 mouse liver at 30 mg/kg, po qd for 4 weeks measured 6 hrs post last dose; assay type: ADME, organism-based; details: read-out: Drug uptake; how it was run: as §2
# [34] = Toxicity in rat assessed as induction of gastric enteropathy during 14 days toxicology study; details: in vivo, 336 h
# Mus musculus [35] = experiment: Reduction in total plasma ceramide level in diet-induced obese C57BL6 mouse administered daily through oral gavage for 28 days measured 2 hrs post last dose relative to lean control; assay type: functional, organism-based; how it was run: as §3
# [36] = Toxicity in diet-induced obese C57Bl/6 mouse assessed as change in food intake at 1 to 60 mg/kg, po qd for 4 weeks; assay type: organism-based; details: in vivo, 672 h
# How it was run: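 Food intake monitored in DIO mice during 4 weeks of daily oral dosing.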
# [37] = Drug uptake in diet-induced obese C57Bl/6 mouse liver at 1 mg/kg, po qd for 4 weeks measured 6 hrs post last dose; assay type: ADME, organism-based; details: read-out: Drug uptake; how it was run: as §2
# [38] = Cmax in Sprague-Dawley rat at 3 mg/kg,po; assay type: ADME, organism-based; design: dose 3 mg/kg, route oral; details: in vivo; how it was run: as §1
# [39] = Drug uptake in diet-induced obese C57Bl/6 mouse liver at 3 mg/kg, po qd for 4 weeks measured 6 hrs post last dose; assay type: ADME, organism-based; details: read-out: Drug uptake; how it was run: as §2
# [40] = Oral bioavailability in Sprague-Dawley rat at 3 mg/kg; assay type: ADME, organism-based; details: in vivo; how it was run: as §1
smiles,measurement,setting,value
CCCCCCC(=O)c1cc(-c2ccc(CC(=O)O)cc2)c2nccn2c1,fraction unbound,[1],< 0.02
same,AUC(0-t) at 24 h,[2],1270 ng·h/mL
same,concentration at 6 h,[3],264 ng/mL
same,half-life,[4],2.13 h
same,AUC(0-t) at 24 h,[5],2920 ng·h/mL
same,Activity,Mus musculus [6],Dose-dependent effect
same,ED50,"Mus musculus [6]; C57BL6, po",1.04 mg/kg
same,Activity,Mus musculus [7],Active
same,Activity,Rattus norvegicus [8],Dose-dependent effect
same,Kp at 6 h,[9],3
same,pKa,[10],4.73
same,logP,[11],3.97
same,Cmax,[12],2540 ng/mL
same,EC50,[13],977 nM
same,inhibition,[14],Dose-dependent effect
same,concentration at 6 h,[15],341 ng/mL
same,Activity,Rattus norvegicus [16],Active
same,concentration at 6 h,[17],88 ng/mL
same,Vdss,[18],1.84 L/kg
same,concentration at 6 h,[19],677 ng/mL
same,Kp at 6 h,[20],8
same,Activity,Mus musculus [21],Active
same,concentration at 6 h,[22],3350 ng/mL
same,half-life,[23],1.48 h
same,Kp at 6 h,[24],5
same,Kp at 6 h,[25],54
same,Activity,Rattus norvegicus [26],Active
same,IC50,[27],5.19 nM
same,Kp at 6 h,[28],10
same,concentration at 6 h,[29],2850 ng/g
same,Activity,Mus musculus [30],Active
same,Vd,[31],0.574 L/kg
same,concentration at 6 h,[32],181000 ng/g
same,concentration at 6 h,[33],6580 ng/g
same,Activity,[34],Toxic
same,Activity,Mus musculus [35],Dose-dependent effect
same,Activity,[36],Non-Toxic
same,concentration at 6 h,[37],463 ng/g
same,Cmax,[38],1500 ng/mL
same,concentration at 6 h,[39],789 ng/g
same,bioavailability,[40],75%
